Published values collected from several papers.
Compare with care: the assays were run in different laboratories.

COc1nc(-c2cccc(-c3ccccc3)c2C)ccc1CNCCNC(=O)CCCCCCCCCCC(=O)N1CCN(CCNC(=O)c2cc3c(=O)n4cccc(C)c4nc3n(CCc3cccs3)c2=N)CC1 — Cmax (male Sprague-Dawley rat, plasma; intraperitoneal, 4 mg/kg): 300 ng/mL
C[C@H]1Oc2cc(cnc2N)-c2c(nn(C)c2C#N)CN(C)C(=O)c2ccc(F)cc21 — Cmax (male Sprague-Dawley rat, plasma; oral, 50 mg/kg, single dose): 2480 ng/mL
CC[C@H](C)[C@H](NC(=O)[C@@H]1CCCN1C(=O)CNC(=O)[C@H](Cc1ccccc1)NC(=O)[C@H](CC(N)=O)NC(=O)[C@H](CC(N)=O)NC(=O)[C@H](CO)NC(=O)[C@H](CO)NC(=O)[C@H](Cc1c[nH]cn1)NC(=O)[C@H](CCCNC(=N)N)NC(=O)[C@H](CC(C)C)NC(=O)[C@H](Cc1ccccc1)NC(=O)[C@H](CCC(=O)O)NC(=O)[C@H](C)NC(=O)[C@H](CC(C)C)NC(=O)[C@H](CCCNC(=N)N)NC(=O)[C@H](CCC(N)=O)NC(=O)[C@@H](NC(=O)[C@H](C)NC(=O)[C@@H]1CSSC[C@H](NC(=O)[C@H](CCCCN)NC(=O)CC[C@H](NC(=O)CCCCCCCCCCCCCCCCCCC(=O)O)C(=O)O)C(=O)N[C@@H](CC(N)=O)C(=O)N[C@@H]([C@@H](C)O)C(=O)N[C@@H](C)C(=O)N[C@@H]([C@@H](C)O)C(=O)N1)[C@@H](C)O)C(=O)N[C@@H](CC(C)C)C(=O)N1CCC[C@H]1C(=O)N1CCC[C@H]1C(=O)N[C@H](C(=O)N[C@@H](CC(N)=O)C(=O)N[C@H](C(=O)NCC(=O)N[C@@H](CO)C(=O)N[C@@H](CC(N)=O)C(=O)N[C@H](C(=O)N1CCC[C@H]1C(N)=O)[C@@H](C)O)C(C)C)[C@@H](C)O — half-life (cynomolgus monkey, plasma; subcutaneous, 20 nmol/kg, single dose): 62 h
CNS(=O)(=O)c1ccc(Nc2ncc3cc(Cl)c(=O)n(C4CCCC4)c3n2)c(C)c1 — bioavailability (rat, plasma; oral, 10 mg/kg): 3%
CC(=O)Nc1ccc(O)cc1 — viability (THLE-2; cell growth or viability, MTT; 100 µM, 72 h): 29.1%
C[C@]1(O)CCCN(c2nc(Nc3ccc(S(=O)(=O)N[C@H]4CC[C@H](CN5CCN(c6ccc(C7CCC(=O)NC7=O)c(F)c6)CC5)CC4)cc3F)ncc2C(F)(F)F)C1 (some centres unmarked) — bioavailability (rat, plasma; oral, 10 mg/kg): 24%
NCc1cc2c(cc1F)C(=O)N(C1CCC(=O)NC1=O)C2 (centres unmarked) — half-life (male cynomolgus monkey, plasma; oral, 0.3 mg/kg): 2.2 h
Cc1c(C)c2c(c(C)c1O)CCC(C)(COc1ccc(CC3SC(=O)NC3=O)cc1)O2 (centres unmarked) — viability (THLE-2; cell growth or viability, MTT; 100 µM, 72 h): 9%
